High-throughput results as filed in PubChem BioAssay.
miR122 inh – inhibitors of miR-122 in Huh7 cells; AID 602342; 0.3% of 340,000 active; Huh7 miR-122 Renilla luciferase sensor, 48 h; neutral wells = 0, positive control = 100; activation (reporter increase), % at 12.5 µM;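 active means mean replicate activation score at least 90 and every replicate individually at or above 90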;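 further: higher luciferase means less miR-122 activity so hits act as miR-122 inhibitors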
dFosB activator – activators of mouse delta FosB homodimer; purified delta FosB, TAMRA-CDK5 oligo fluorescence polarization; percent of positive-control signal above neutral wells; P13346; activation, % at 25 µM; 0.99% of 340,000 active;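 active means mean activation above about 17%, with every replicate also reaching it, limit read from the data, passing the limit was not always enough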
Target sequence (P13346 whole entry, looked up): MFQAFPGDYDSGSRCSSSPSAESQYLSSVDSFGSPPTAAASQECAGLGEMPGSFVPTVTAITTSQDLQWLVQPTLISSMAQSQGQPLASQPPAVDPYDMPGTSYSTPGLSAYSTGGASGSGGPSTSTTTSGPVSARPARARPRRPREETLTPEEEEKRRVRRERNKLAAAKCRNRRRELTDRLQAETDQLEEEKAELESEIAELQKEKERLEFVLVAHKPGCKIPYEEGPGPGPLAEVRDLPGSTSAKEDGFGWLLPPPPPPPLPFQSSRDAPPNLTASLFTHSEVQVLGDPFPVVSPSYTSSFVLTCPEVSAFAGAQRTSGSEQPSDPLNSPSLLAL
Rtt109 Vps75 – inhibitors of Candida albicans Rtt109/Vps75 histone acetyltransferase. purified Rtt109/Vps75, ThioGlo CoA-SH fluorescence, 4 h. 0.16% of 330,000 active. Q5AAJ8. inhibition, % at 34.9 µM;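 active means inhibition of at least 50% in every replicate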
Target sequence (Q5AAJ8 whole entry, looked up): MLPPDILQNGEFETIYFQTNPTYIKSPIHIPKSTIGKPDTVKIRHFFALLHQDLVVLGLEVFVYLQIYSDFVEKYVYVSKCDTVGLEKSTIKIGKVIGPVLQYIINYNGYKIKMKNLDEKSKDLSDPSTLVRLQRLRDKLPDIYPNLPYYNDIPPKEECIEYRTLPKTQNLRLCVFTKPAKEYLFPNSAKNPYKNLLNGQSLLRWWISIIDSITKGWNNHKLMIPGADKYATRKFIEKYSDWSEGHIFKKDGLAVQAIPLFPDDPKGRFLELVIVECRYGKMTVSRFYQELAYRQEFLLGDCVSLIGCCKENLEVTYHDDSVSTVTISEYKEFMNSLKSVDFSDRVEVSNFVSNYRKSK
Env fusion inh – inhibitors of HIV Env-mediated cell fusion; inhibition, % at 12.3 µM; 1.1% of 360,000 active; HeLa-JRFL Env/CEM21 cell fusion, luciferase;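 active means mean replicate inhibition score of at least 50 and every replicate individually at or above 50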;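 further: 0% = plate neutral controls and 100% = maraviroc near 300 nM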
Cneo AK release – causes C. neoformans cell lysis; AID 651654; 0.2% of 360,000 active; adenylate kinase release luminescence, 4 h; normalised: neutral wells 0, clomiphene wells 100; lysis activity, % at 15 µM;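 active means mean lysis activity across replicates of at least 80%, whatever share of replicates individually reach that level; inactive means mean lysis activity below 80%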
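Assay system: C. neoformans cells. Amount: yeast cell density of 5 × 10^6 cells/mL. Technique: AK luminescence. Buffer or medium: YPD. Times: static 4 h at 37 °C with compound, 1 h detection. Dosing: single-point compound dose. Read-out: lysis from increased AK signal.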
INS-1E GSIS act – GLuc luminescence reporter in INS-1E cells, primary screen for activators of glucose-dependent secretion of insulin; INS-1E GLuc reporter insulin secretion, 2-3 h; activation, % at 16.6 µM; 0.61% of 370,000 active;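 active means lowest replicate activation of at least 40%, so every replicate reaches that level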;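 further: 0% = median of neutral control wells and 100% = median of IBMX positive control wells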
Active calls of the source: *; ? = inconclusive; . = no result shown; [ ] = remark or other dose. Compounds with a hit are over-represented: about 2.4% of the library has one in this group of screens.

SMILES	miR122 inh	dFosB activator	Rtt109 Vps75	Env fusion inh	Cneo AK release	INS-1E GSIS act
CCN1C(=O)c2cccc3c(S(=O)(=O)NCCc4c[nH]c5ccccc45)ccc1c23	497.5*	-6.1	-6.0	?	-0.3	.
CCC(=O)Nc1cc2c(cc1C(C)=O)OCCO2	-4.4	7.1	-9.8	.	1.2	.
COc1cccc(NC(=O)N[C@H]2C=C[C@@H](CC(=O)Nc3ccc(-c4ccccc4)cc3)O[C@H]2CO)c1	.	.	.	.	-1.9	-24.3
O=C(NC1CCCCC1)Oc1cc2oc(=O)sc2cc1Br	.	-2.9	59.4*	10.6	.	.
COc1cccc(-n2c(=O)c3ccccc3n(CC(=O)NCC3CCCO3)c2=O)c1 (configuration not stated)	-2.2	-6.2	-1.6	2.0	-0.2	75.5*
O=C(c1ccc(Cl)c(S(=O)(=O)N2CCCCCC2)c1)N1CCN(c2ccccn2)CC1	11.4	-4.3	10.1	63.2*	.	-17.0
COc1ccc(C#Cc2ccc3c(c2)[C@]2(C(=O)N3)[C@H](c3ccc(OCCO)cc3)N3[C@H](c4ccccc4)[C@H](c4ccccc4)OC(=O)[C@H]3[C@@H]2C(=O)N2CCCCCCC2)cc1	.	.	.	14.6[16.7 µM]	0.5	.
CO[C@H]1CN(C)C(=O)c2cc(NC(=O)C3CC3)ccc2OC[C@H](C)N(C(C)=O)C[C@@H]1C	.	.	.	.	-6.0	1.4
COc1ccc(CNS(=O)(=O)c2ccc3c(c2)C(C)(C)C(=O)N3C)cc1	3.9	-6.4	-6.1	3.4	1.7	6.1
COc1ccc(-c2nc(CCl)cs2)cc1OC	-4.2	-0.2	1.3	-13.2	2.0	61.8*
CCOC(=O)/C=C/C(=O)Nc1cccc([N+](=O)[O-])c1	.	0.3	107.6*	.	.	.
COc1ccc(S(=O)(=O)Nc2ccc3c(c2)C(=O)N([C@@H](C)CO)C[C@@H](C)[C@@H](CN(C)Cc2ccc4c(c2)OCO4)OCCCC[C@H](C)O3)cc1	-6.1[16.7 µM]	.	.	-299.0[16.7 µM]	2.2	-25.1
COC(=O)c1c(CC[C@@H](CO)NC(=O)N[C@@H](Cc2ccccc2)Cn2cc(-c3ccccc3)nn2)oc(C(=O)N2CCOCC2)c1C(=O)OC	.	.	.	7.1[16.7 µM]	2.3	.
C[C@H]1CN([C@@H](C)CO)C(=O)c2cc(C#Cc3ccccn3)cnc2O[C@H]1CN(C)Cc1ccncc1	0.3[16.7 µM]	.	.	-21.7[16.7 µM]	94.0*	12.2
CCCCn1c(N)c(N(Cc2ccccc2OC)C(=O)c2sccc2C)c(=O)[nH]c1=O	.	-9.1	50.4*	-1.7	.	20.6
O=C(NC1=NCCS1)C1COc2ccccc2O1 (configuration not stated)	3.7	-5.5	-1.1	98.5*	-12.5	.
C[C@@H]1CN([C@@H](C)CO)C(=O)Cc2cc(NC(=O)Nc3cccc4ccccc34)ccc2O[C@@H]1CN(C)S(=O)(=O)c1cccs1	8.1[16.7 µM]	.	.	8.0[16.7 µM]	94.6*	-1.8
O=c1[nH]c(N/N=C/c2ccccc2)nc2ccccc12	-9.6	-13.2	-25.9	-107.7	.	-7.3
C[C@H](CO)N1C[C@H](C)[C@H](CN(C)S(=O)(=O)c2ccccc2)Oc2ccc(NC(=O)Nc3cccc4ccccc34)cc2CC1=O	-7.0[16.7 µM]	.	.	85.2*[16.7 µM]	0.3	4.4
COc1ccc(Nc2cc(C)c3c(O)cccc3n2)cc1	-23.1	?	18.6	-64.2	-13.3	36.5
COc1ccc2c3c([nH]c2c1)[C@H](CO)N(C(=O)c1ccccc1)CC31CCN(C(=O)c2cccc(F)c2)CC1	.	.	.	.	.	3.7
O=c1c2ccccc2sn1-c1cccc(Cl)c1	-3.9	.	.	-3.2	-8.3	-17.7
CO[C@@H]1CN(C)C(=O)c2ccc(NC(=O)c3nc4ccccc4s3)cc2OC[C@@H](C)N(Cc2ccccc2)C[C@H]1C	.	.	.	.	-0.4	-1.3
CN(C(=O)c1ccc(S(=O)(=O)c2cccc(Cl)c2)c([N+](=O)[O-])c1)C1CCCCC1	-2.2	-4.8	-0.2	59.1*	1.3	-31.8
O=C(NC1CCCCCC1)c1ccc(Br)o1	.	-6.9	-12.8	-7.2	3.4	4.6
SMILES	miR122 inh	dFosB activator	Rtt109 Vps75	Env fusion inh	Cneo AK release	INS-1E GSIS act
COc1ccc(NC(=O)Nc2ccc3c(c2)C(=O)N([C@H](C)CO)C[C@H](C)[C@H](CN(C)CC2CC2)OCCCC[C@@H](C)O3)cc1	2.0[16.7 µM]	.	.	1.2[16.7 µM]	1.4	1.9
CCc1nc2c(OCc3ccc(C(F)(F)F)cc3)cccn2c1N(C)C(=O)c1ccc(C)cc1	-3.6	.	.	56.7*	4.6	.
CCS(=O)(=O)N1CCCCN2[C@@H](CO)[C@H](c3ccc(C#Cc4ccccc4OC)cc3)[C@@H]2C1	4.3[16.7 µM]	.	.	.	-1.4	-8.3
C[C@@H]1CCCCO[C@@H](CN(C)Cc2ccc(Cl)c(Cl)c2)[C@@H](C)CN([C@@H](C)CO)C(=O)c2cc(NS(=O)(=O)c3ccccc3)ccc2O1	-5.0[16.7 µM]	.	.	38.1[16.7 µM]	-2.4	3.5
Cc1ccc(C)c(NS(=O)(=O)c2cc(C(=O)Nc3ccccc3-c3ccccc3)ccc2C)c1	45.3	-4.4	2.8	71.4*	0.0	-39.3
CCc1nc2c(OCc3ccc(C(F)(F)F)cc3)cccn2c1N(C)C(=O)c1ccc(OC)cc1	-3.2	.	.	21.1	0.2	-41.6
O=C(CN1CCOCC1)N[C@@H]1CC[C@@H](CCNC(=O)C2CCC2)O[C@@H]1CO	43.3[16.7 µM]	.	.	-8.7[16.7 µM]	97.5*	-4.2
COc1cc(NC(=S)NC(=O)C(C)C)ccc1NC(=O)c1cc2ccccc2o1	-3.1	1.3	-7.8	2.3	1.4	34.9
COc1ccc(NC(=O)c2cc([N+](=O)[O-])ccc2O)cc1	.	1.5	4.6	83.2*	.	5.4
COCCn1c(=NC(=O)c2cc(Cl)sc2Cl)sc2cc(S(N)(=O)=O)ccc21	.	-6.1	-0.3	5.6	-2.5	169.7*
C[C@H](C(=O)N(C)C[C@@H]1OCc2ccccc2-c2ccccc2C(=O)N([C@@H](C)CO)C[C@H]1C)c1ccccc1	.	.	.	59.0*[16.7 µM]	-3.1	-9.4
C=CCNC(=O)c1cc(-c2ccc3c(c2)OCO3)on1	.	8.2	2.0	-29.2	-21.4	43.3*
C/C=C/c1cnc2c(c1)C(=O)N([C@H](C)CO)C[C@H](C)[C@H](CN(C)C(=O)NC1CCCC1)O2	10.5[16.7 µM]	.	.	4.0[16.7 µM]	-0.2	-1.8
O=C(C[C@H]1C[C@@H]2c3cc(NC(=O)Nc4ccc(F)cc4)ccc3O[C@@H]2[C@@H](CO)O1)NC1CCCC1	.	.	.	.	.	-15.5
CN(C)CC(=O)N1[C@H](CO)[C@@H](c2ccccc2)C12CN(Cc1cc(F)ccc1F)C2	.	.	.	.	.	-0.4
COc1cccc(NC(=O)c2nnn(CC(=O)Nc3cc(C)cc(C)c3)c2N)c1	-3.5	3.6	5.5	2.9	-0.5	5.2
NNc1nc(-c2ccccc2)c2ccccc2n1	.	3.4	-3.0	-11.4	.	44.2*
CCCCCCCOC(=O)C1=C(C)Nc2ncnn2C1c1cccs1 (configuration not stated)	-8.1	0.1	13.9	17.0	.	.
